Assay results taken from publication PMC2756285 (Biochemistry, 2009).
No end group written: not given here.

Experiments:
[1] = molecular target: T1, rec-α5LG45 protein—heparin binding (Mus musculus, UniProt Q61001); assay: Peptide inhibition of heparin-binding to rec-α5LG45
T1 sequence (Q61001 3318-3718): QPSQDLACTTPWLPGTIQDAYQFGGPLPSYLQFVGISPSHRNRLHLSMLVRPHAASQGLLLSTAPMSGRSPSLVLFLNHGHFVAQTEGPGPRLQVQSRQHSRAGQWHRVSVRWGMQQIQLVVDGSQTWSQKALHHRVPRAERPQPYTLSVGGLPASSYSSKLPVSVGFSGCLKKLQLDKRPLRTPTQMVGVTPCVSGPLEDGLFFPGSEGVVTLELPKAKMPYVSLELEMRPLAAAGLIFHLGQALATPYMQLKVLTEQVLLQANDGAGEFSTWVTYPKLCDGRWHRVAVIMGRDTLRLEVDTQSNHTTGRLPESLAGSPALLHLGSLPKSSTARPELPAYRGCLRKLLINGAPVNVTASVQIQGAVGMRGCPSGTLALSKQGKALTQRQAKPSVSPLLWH
Outline: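 Mouse laminin α5 LG45 fused to human IgG Fc, expressed in transfected 293T cells, purified on Protein A then heparin-Sepharose. The protein (3 µg), heparin-Sepharose beads (1 mg) and varying peptide amounts were incubated for 1 h at 4 °C in 70 µL of 10 mM Tris-HCl pH 7.4 with 100 mM NaCl. Beads were washed twice. Bound protein was detected by reducing 8% SDS-PAGE and anti-human Fc Western blot with ECL. Run in triplicate.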

cell attachment = settings: cited from earlier work; for cell adhesion (AG73 and EF-1 together): synergetic interaction of syndecan and integrin α2β1
[2] = cited from earlier work
syndecans = settings: membrane-associated proteoglycans; cited from earlier work
syndecan-1 = settings: membrane-associated proteoglycan; cited from earlier work
syndecan-4 = settings: cited from earlier work

Row | IC50 [1] [µM] | Substance | heparin-binding [2] | interaction with syndecans (syndecans) | also measured
1 | 5.9 | AGQWHRVSVRWG-NH2 [A5G81, AGQWHRVSVRWG] |  |  | 
2 |  | DYATLQLQEGRLHFMFDLG [EF-1] |  |  | cell adhesion (AG73 and EF-1 together) (cell attachment): cooperate and induce cell adhesion
3 |  | GLIYYVAHQNQM [AG75] | heparin-binding |  | 
4 | 91.8 | GPLPSYLQFVGI-NH2 [A5G71, GPLPSYLQFVGI] |  |  | 
5 | 0.84 | KMPYVSLELEMR-NH2 [A5G94, KMPYVSLELEMR] |  |  | 
6 |  | KNSFMALYLSKG [A3G75] | heparin-binding sequence | interact with syndecans | 
7 | 7 | LVLFLNHGHFVA-NH2 [A5G77, LVLFLNHGHFVA] |  |  | 
8 |  | RKRLQVQLSIRT [AG73] | the strongest heparin-binding peptide | interact with syndecans | heparin/heparan sulfate binding [2]: heparin/heparan sulfate binding; syndecan-1 binding (syndecan-1): binds syndecan-1; cell adhesion (AG73 and EF-1 together) (cell attachment): cooperate and induce cell adhesion
9 |  | TLFLAHGRLVFM [A4G82] | exhibited heparin- and syndecan-4-binding | interact with syndecans | syndecan-4-binding (syndecan-4): exhibited heparin- and syndecan-4-binding; cell attachment activity (cell attachment): cell attachment activity
